Data from PMC7382256 (Proceedings of the National Academy of Sciences of the …, 2020).

Columns and labels:
Assay type in all cases: binding
CSP1 = CSP1 (Caulobacter vibrioides, UniProt A0A0H3CCM2)
Outline: (§1)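 Peptide or protein, c-di-GMP and buffer were degassed for 15 min; runs at 15 °C. Format 1: cell held about 10 µM peptide/protein and syringe about 200 µM c-di-GMP, 30 injections at 250-s spacing. Format 2 (reverse): cell held about 20 µM c-di-GMP and syringe about 100 µM peptide/protein, 18 injections at 120-s spacing. Concentrations were set by absorbance at 1-cm path.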

CSP2 = CSP2 (Caulobacter vibrioides, UniProt A0A0H3CCM2, K168R)
CSP3 = CSP3 (Caulobacter vibrioides, UniProt A0A0H3CCM2, K168R)
CSP4 = CSP4 (Caulobacter vibrioides, UniProt A0A0H3CCM2, K168R)
CSP6 = CSP6 (Caulobacter vibrioides, UniProt A0A0H3CCM2, K168R)
CSP7 = CSP7 (Caulobacter vibrioides, UniProt A0A0H3CCM2, K168R)
CSP9 = CSP9 (Caulobacter vibrioides, UniProt A0A0H3CCM2, D154A/K168R)
CSP10 = CSP10 (Caulobacter vibrioides, UniProt A0A0H3CCM2, K168R/R155A)
CSP11 = CSP11 (Caulobacter vibrioides, UniProt A0A0H3CCM2, K168R/R156A)
CSP12 = CSP12 (Caulobacter vibrioides, UniProt A0A0H3CCM2, K168R/R157A)
CSP13 = CSP13 (Caulobacter vibrioides, UniProt A0A0H3CCM2, F158A/K168R)
CSP14 = CSP14 (Caulobacter vibrioides, UniProt A0A0H3CCM2, K168R/N159A)
CSP15 = CSP15 (Caulobacter vibrioides, UniProt A0A0H3CCM2, K168R/S160A)
CSP16 = CSP16 (Caulobacter vibrioides, UniProt A0A0H3CCM2, A161L/K168R)
CSP17 = CSP17 (Caulobacter vibrioides, UniProt A0A0H3CCM2, D162A/K168R)
CSP18 = CSP18 (Caulobacter vibrioides, UniProt A0A0H3CCM2, K168R/Y163A)
CSP19 = CSP19 (Caulobacter vibrioides, UniProt A0A0H3CCM2, K164A/K168R)
CSP20 = CSP20 (Caulobacter vibrioides, UniProt A0A0H3CCM2, G165A/K168R)
CSP21 = CSP21 (Caulobacter vibrioides, UniProt A0A0H3CCM2, K168R/P166A)
CSP22 = CSP22 (Caulobacter vibrioides, UniProt A0A0H3CCM2, K168R/R167A)
CSP23 = CSP23 (Caulobacter vibrioides, UniProt A0A0H3CCM2, K168A)
CSP25 = CSP25 (Caulobacter vibrioides, UniProt A0A0H3CCM2, K168R/K170A)
CSP26 = CSP26 (Caulobacter vibrioides, UniProt A0A0H3CCM2, A171L/K168R)
CSP27 = CSP27 (Caulobacter vibrioides, UniProt A0A0H3CCM2, D172A/K168R)
CSP28 = CSP28 (Caulobacter vibrioides, UniProt A0A0H3CCM2, DEL157/K168R)
CSP29 = CSP29 (Caulobacter vibrioides, UniProt A0A0H3CCM2, DEL158/K168R)
CSP30 = CSP30 (Caulobacter vibrioides, UniProt A0A0H3CCM2, DEL159/K168R)
CSP31 = CSP31 (Caulobacter vibrioides, UniProt A0A0H3CCM2, DEL160/K168R)
CSP32 = CSP32 (Caulobacter vibrioides, UniProt A0A0H3CCM2, DEL161/K168R)
H6-MBP-CSP2 = H6-MBP-CSP2 (Caulobacter vibrioides, UniProt A0A0H3CCM2, K168R)
c-di-GMP [1] = assay: Isothermal titration calorimetry; conditions: ITC, 50 mM Tris·HCl pH 8.0, 100 mM NaCl, 15 °C; one-site model
Outline: as §1

c-di-GMP [2] = assay: Microscale thermophoresis; conditions: N-terminally FITC-labeled CSP4
Outline: (§2)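 Binding of nucleotides to an N-terminally FITC-labelled, C-terminally amidated synthetic peptide (≥70% purity, dissolved in ultrapure water, concentration by spectrophotometry). Measured by microscale thermophoresis in standard-treated capillaries with blue-channel fluorescence, 30 s infrared heating at 50% of maximum laser power, then 5 s cooling. Buffer: 50 mM Tris·HCl pH 8.0, 100 mM NaCl, 0.1% polysorbate 20.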

GMP = assay: Microscale thermophoresis; conditions: N-terminally FITC-labeled CSP4
Outline: as §2

GTP = assay: Microscale thermophoresis; conditions: N-terminally FITC-labeled CSP4
Outline: as §2

pGpG = assay: Microscale thermophoresis; conditions: N-terminally FITC-labeled CSP4
Outline: as §2

3′3′-c-di-AMP = assay: Microscale thermophoresis; conditions: N-terminally FITC-labeled CSP4
Outline: as §2

3′3′-cGAMP = assay: Microscale thermophoresis; conditions: N-terminally FITC-labeled CSP4
Outline: as §2

2′3′-cGAMP = assay: Microscale thermophoresis; conditions: N-terminally FITC-labeled CSP4
Outline: as §2

H6-MBP-CSP2, sequence (A0A0H3CCM2 140-174 K168R): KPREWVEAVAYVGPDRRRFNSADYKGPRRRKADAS
CSP2, sequence (A0A0H3CCM2 140-174 K168R): as above
CSP1, sequence (A0A0H3CCM2 140-174): as the sequence (A0A0H3CCM2 140-174 K168R) above, with R29K counted along it
CSP3, sequence (A0A0H3CCM2 144-172 K168R): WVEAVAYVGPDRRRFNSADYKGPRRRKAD

## Nc1nc2c(ncn2[C@@H]2O[C@@H]3CO[P@](=O)(O)O[C@H]4[C@@H](O)[C@H](n5cnc6c(=O)[nH]c(N)nc65)O[C@@H]4CO[P@](=O)(O)O[C@H]3[C@H]2O)c(=O)[nH]1 [c-di-GMP, cyclic diguanylate (3'3'-c-di-GMP)]
CSP1
  Kd: 108 nM
CSP2
  Kd: 19 nM
CSP3
  Kd: 154 nM
CSP4
  Kd: 177 nM
CSP6
  Kd: 1410 nM
CSP7
  Kd: 1710 nM
CSP9
  Kd: 1750 nM
CSP10
  Kd: 1470 nM
CSP11
  Kd: 1510 nM
CSP12
  Kd: 782 nM
CSP13
  Kd: 140 nM
CSP14
  Kd: 221 nM
CSP15
  Kd: 209 nM
CSP16
  Kd: 102 nM
CSP17
  Kd: 145 nM
CSP18
  Kd: 4370 nM
CSP19
  Kd: 261 nM
CSP20
  Kd: 7660 nM
CSP21
  Kd: 346 nM
CSP22
  Kd: 1830 nM
CSP23
  Kd: 4800 nM
CSP25
  Kd: 273 nM
CSP26
  Kd: 251 nM
CSP27
  Kd: 1720 nM
CSP28
  Kd: 1040 nM
CSP29
  Kd: 1270 nM
CSP30
  Kd: 1250 nM
CSP31
  Kd: 439 nM
CSP32
  Kd: 338 nM
H6-MBP-CSP2
  Kd: 125 nM

## RRRFNSADYKGPRRR [CSP5]
c-di-GMP [1]
  Kd to c-di-GMP: No binding

## DRRRFNSADYKGPRRR [CSP8]
c-di-GMP [1]
  Kd to c-di-GMP: No binding

## Ac-DRRRFNSADYKGPRRRKAD-NH2 [CSP4]
c-di-GMP [2]
  binding of c-di-GMP (MST): only c-di-GMP binding to CSP4 was observed
GMP
  binding of GMP (MST): none of the related nucleotides or CDNs was able to bind
GTP
  binding of GTP (MST): none of the related nucleotides or CDNs was able to bind
pGpG
  binding of pGpG (MST): none of the related nucleotides or CDNs was able to bind
3′3′-c-di-AMP
  binding of 3′3′-c-di-AMP (MST): none of the related nucleotides or CDNs was able to bind
3′3′-cGAMP
  binding of 3′3′-cGAMP (MST): none of the related nucleotides or CDNs was able to bind
2′3′-cGAMP
  binding of 2′3′-cGAMP (MST): none of the related nucleotides or CDNs was able to bind
